Measured values reported in ChEMBL document CHEMBL5329171, “First-in-class small molecule inhibitors of ICOS/ICOSL interaction as a novel class of immunomodulators” (RSC Med Chem, 2023).

Legend:
ICOS-ICOSL [1] = molecular target: T1, ICOS-ICOSL (Homo sapiens, UniProt O75144+Q9Y6W8); assay: Inhibition of C-terminal IgG1 Fc region fused human ICOS extracellular domain (1 to 141 residues)/C-terminal polyhistidine tagged human ICOSL extracellular domain (1 to 258 residues) interaction incubated for 1 hr by TR-FRET assay; type: protein assay
T1 sequence (O75144 whole entry): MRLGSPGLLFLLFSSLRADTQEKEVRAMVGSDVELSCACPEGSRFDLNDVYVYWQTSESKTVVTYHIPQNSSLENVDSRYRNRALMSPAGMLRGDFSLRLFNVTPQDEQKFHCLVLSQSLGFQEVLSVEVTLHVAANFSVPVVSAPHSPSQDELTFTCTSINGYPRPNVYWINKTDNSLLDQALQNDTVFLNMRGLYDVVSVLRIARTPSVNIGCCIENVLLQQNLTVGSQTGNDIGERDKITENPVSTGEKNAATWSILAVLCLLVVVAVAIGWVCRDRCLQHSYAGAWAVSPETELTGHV
T1 sequence (Q9Y6W8 whole entry): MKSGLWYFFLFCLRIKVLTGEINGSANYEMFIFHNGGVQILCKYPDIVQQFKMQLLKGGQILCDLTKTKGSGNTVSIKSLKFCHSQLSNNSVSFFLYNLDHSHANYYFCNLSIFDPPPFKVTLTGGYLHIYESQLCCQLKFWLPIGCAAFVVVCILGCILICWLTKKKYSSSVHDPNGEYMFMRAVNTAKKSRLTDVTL
Method in brief: (§1)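 Fc-tagged human ICOS and His-tagged ICOSL, 10 nM each final, with Tb cryptate anti-His mAb (1 nM) donor and XL665 anti-human Ab (10 nM) acceptor. Compounds in DMSO (0.1%)/PBS pH 7.4, 1 h at room temperature. Read 665/620 nm ratio ×100 with 340 nm excitation. Percent inhibition scaled 0% (DMSO) to 100% (1 μM anti-ICOS mAb). Triplicate, single run. Single-dose screen at 50 μM final; IC50 from dose–response.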

[2] = Metabolic stability in rat liver microsomes; type: ADME, Microsome
[3] = Metabolic stability in human plasma measured at 120 mins; type: ADME, cell-free; details: 2 h
HEL 299 = assay: Cytotoxicity against human HEL 299 cells; type: toxicity, cell-based
[4] = molecular target: T2, ICOS-ICOSL (Homo sapiens) (UniProt O75144+Q9Y6W8); assay: Inhibition of human ICOS expressed in Jurkat T cells coexpressing TCR/CD3 and NanoLuc luciferase reporter/ICOSL (unknown origin) expressed in CHO-K1 cells interaction assessed as reduction in luminescence; type: cell-based; details: dose 5-20 µM
Method in brief: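 Commercial blockade kit, run per manufacturer's protocol. ICOS effector Jurkat cells (NanoLuc reporter) co-cultured with ICOSL/CHO-K1 cells carrying a TCR/CD3 activator. Compound tested at 5, 10 and 20 μM; anti-ICOS mAb (100 nM) as positive control. Luminescence compared with untreated control. Triplicate, single run.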

[5] = Stability in simulated gastric fluid at pH 1.6; type: ADME; details: simulated gi fluid
[6] = Stability in simulated intestinal fluid at pH 6.5; type: ADME; details: simulated gi fluid
[7] = molecular target: T2, ICOS-ICOSL (Homo sapiens); assay: Inhibition of C-terminal IgG1 Fc region fused human ICOS extracellular domain (1 to 141 residues)/C-terminal polyhistidine tagged human ICOSL extracellular domain (1 to 258 residues) interaction assessed as reduction in FRET signal at 50 uM incubated for 1 hr by TR-FRET assay relative to control; type: protein assay; method in brief: as §1
ICOS-ICOSL [8] = molecular target: T1, ICOS-ICOSL; assay: Inhibition of ICOS (unknown origin)/C-terminal IgG1 FC region fused human ICOSL interaction by ELISA; type: protein assay
Method in brief: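 Commercial ICOS/ICOSL ELISA kit, run per manufacturer's protocol. Anti-ICOS antagonist mAb as positive control. Triplicate, single run.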

Row | SMILES | IC50 (ICOS-ICOSL [1]) [µM] | other results
1 | COc1ccc(C(=O)Nc2cc(Cl)cc3c2[nH]c2cnccc23)cc1 | 49.3 | –
2 | COc1cccc(C(=O)Nc2cc(Cl)cc3c2[nH]c2cnccc23)c1 | 36.7 | –
3 | COc1c(Cl)cc2c([nH]c3cnccc32)c1NC(=O)c1cncnc1C | 5.65 | –
4 | O=C(Nc1ccc(Cl)cc1)c1c(O)ccc2c1[nH]c1ccccc12 | > 50 | –
5 | CC1(C)CN[C@@H](C(=O)Nc2cc(Cl)cc3c2[nH]c2cnccc23)CO1 | 11.1 | –
6 | CCOc1ccc(-c2nc(C(=O)Nc3ccccc3Cl)cc3c2[nH]c2ccccc23)cc1OC | > 50 | –
7 | O=C(Nc1cc(Cl)cc2c1[nH]c1cnccc12)c1ccccn1 | 28.6 | –
8 | O=C(Nc1cc(Cl)cc2c1[nH]c1cnc(NCc3ccccc3)cc12)c1cccnc1 | 4.68 | Stability [2]: Stable; Stability [3]: Stable; Activity (HEL 299): Non-Toxic; inhibition [4]: Dose-Dependent Effect; Stability [5]: Stable; Stability [6]: Stable
9 | COc1ccccc1C(=O)Nc1cc(Cl)cc2c1[nH]c1cnccc12 | 43.7 | –
10 | O=C(Nc1cc(Cl)cc2c1[nH]c1cnccc12)c1cccnc1 | 13.9 | –
11 | O=C(Nc1cc(Cl)cc2c1[nH]c1cnc(NCc3ccccc3)cc12)c1ccccn1 | 15.5 | –
12 | O=C(Nc1cc(Cl)cc2c1[nH]c1cnccc12)c1ccccc1 | > 50 | –
13 | O=C(Nc1ccc(Cl)cc1)c1cc2c(cc1O)[nH]c1ccccc12 | > 50 | –
14 | O=C(Nc1cc(Cl)cc2c1[nH]c1cnccc12)c1ccncc1 | 31 | –
15 | COc1c(Cl)cc2c([nH]c3cnccc32)c1NC(=O)c1cccnc1C | 12.2 | inhibition [7]: > 90%; IC50 (ICOS-ICOSL [8]): 10.3 µM
16 | O=C(Nc1cc(Cl)cc2c1[nH]c1cnc(NCc3ccccc3)cc12)c1ccncc1 | 18.4 | –
17 | O=C(Cc1ccccn1)Nc1cc(Cl)cc2c1[nH]c1cnccc12 | 37.1 | –
